# Only some compounds are listed: those with a hit (about 4.6% of all), similar ones and a draw of the others.
# TAAR1 agonist: human TAAR1 agonism; activation, % at 3 µM; actives 0.99% (n = 360,000); CHO RD-HGA16 TAAR1, Fluo-8 calcium fluorescence; vehicle wells 0%, saturating PEA agonist 100%; Q96RJ0; AID 624467;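 active = activation above the mean activation of all test compounds in the run plus 3 SD, cut at about 38% in these data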
#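 Test system: RD-HGA16 (CHO) cells co-expressing Gα16 and hTAAR1 | Doses: Single dose, 3 µM | Schedule: 17-24 h seeding, 75 min 37 °C dye, 30 min RT | Evaluation: % activation from peak over basal fluorescence ratio, DMSO-to-PEA scaled | Technique: Kinetic Fluo-8 calcium fluorescence | Benchmarks: Low control DMSO, high control PEA (EC100)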
# OX1R antag-1: blocks the human orexin 1 receptor; O43613; OX1R-expressing cells, FRET antagonist read-out; inhibition, % at 6.6 µM; actives 1.8% (n = 330,000); AID 485270; in the data active = inhibition mostly above about 38%, no sharp cut-off; inactive = mostly below about 40%;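 note: 0% = agonist challenge alone and 100% = reference antagonist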
# Target sequence (O43613 whole entry, looked up): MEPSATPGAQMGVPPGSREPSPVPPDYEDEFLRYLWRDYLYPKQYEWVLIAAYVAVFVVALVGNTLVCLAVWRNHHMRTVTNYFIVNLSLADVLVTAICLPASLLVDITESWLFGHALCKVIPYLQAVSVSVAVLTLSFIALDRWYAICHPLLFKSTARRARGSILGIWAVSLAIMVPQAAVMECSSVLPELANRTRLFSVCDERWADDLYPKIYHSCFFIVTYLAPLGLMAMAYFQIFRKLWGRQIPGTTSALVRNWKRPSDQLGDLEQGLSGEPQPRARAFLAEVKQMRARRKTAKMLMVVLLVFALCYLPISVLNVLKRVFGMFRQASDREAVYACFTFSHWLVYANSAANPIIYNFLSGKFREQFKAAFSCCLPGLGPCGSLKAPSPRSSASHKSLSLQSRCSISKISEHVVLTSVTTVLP
# TAAR1 antagonist: antagonists of human TAAR1; CHO RD-HGA16 TAAR1, Fluo-8 calcium fluorescence, antagonist; inhibition, % at 3 µM; actives 1.5% (n = 360,000);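 active = inhibition above a per-plate cutoff, the mean inhibition of test compounds on that plate plus 3 SD, cut at about 49% in these data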;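 note: 0% = DMSO plus EC80 beta-PEA response and 100% = DMSO alone without agonist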
#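 System: CHO RD-HGA16 cells bearing hTAAR1. Reagent: EC80 β-phenethylamine stimulus. Schedule: seeding 17-24 h prior, 75-min 37 °C, 30-min RT dye loading. Signal: Fluo-8 intracellular calcium dye fluorescence, real-time kinetic reads. Read-out: % inhibition from peak post-agonist over basal fluorescence ratio. Benchmarks: vehicle wells and EC80 agonist wells. Replicates: n of 1.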
# OX1R antag-2: antagonists of human orexin 1 receptor. O43613. CHO/OX1R cells, Fluo-8 calcium fluorescence, orexin A. inhibition, % at 5 µM. actives 0.43% (n = 330,000). AID 434989;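 active = inhibition above its plate's threshold, mean inhibition of all tested compounds on the plate plus 3 SD, cut at about 37% in these data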;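 note: 0% = orexin A challenge wells and 100% = SB-334867-A antagonist wells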
# GPR7 antagonist: human neuropeptides B/W receptor 1 antagonism; P48145; GPR7-expressing cells, fluorescence antagonist assay; inhibition, % at 4.4 µM; actives 1.1% (n = 290,000); in the data active = inhibition above about 16%, passing the limit was not always enough;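 note: cells stimulated with the agonist NPW; 0% = agonist with vehicle and 100% = vehicle without agonist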
# CHO parental Ca: signal in parental CHO cells, OX1R antagonist counter-screen; inhibition, % at 5.6 µM; parental CHO-K1, ATP-induced calcium, Fluo-8 fluorescence; actives 0.63% (n = 330,000); AID 463079;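 active = inhibition above that plate's mean sample inhibition plus 3 SD, cut at about 26% in these data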;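 note: 0% = ATP-challenged DMSO wells and 100% = DMSO wells without ATP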
#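 Material: Parental CHO cells | Reagent: ATP | Compound dosing: Single nominal dose of 5.6 µM per compound | Detection: Intracellular calcium via Fluo-8 no-wash fluorescent dye | Read-out: % inhibition of ATP-induced calcium mobilization | Benchmarks: Low control ATP plus DMSO, high control DMSO only | Replicates: Singlicate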
# An asterisk follows results filed as active; . = no result given.
SMILES,TAAR1 agonist,OX1R antag-1,TAAR1 antagonist,OX1R antag-2,GPR7 antagonist,CHO parental Ca
COc1cc(/C=N/NC(=O)c2ccc(COc3ccccc3Cl)o2)cc(Br)c1O,10,-7,44,-3,30*,6
CS(=O)(=O)c1ccc2nc(NC(=O)c3ccc(NS(=O)(=O)c4ccc(F)c(F)c4)cc3)sc2c1,2,5,6,-4,5,6
COc1ccc(C(=O)NCCCN=C2NS(=O)(=O)c3ccccc32)cc1,1,2,-9,-22,0,-13
CC[n+]1c(/C=C/c2ccc(OC(C)=O)c(OC)c2)ccc2ccccc21,0,.,-2,.,-15,.
CC(=O)Nc1ccc(S(=O)(=O)N2CCN=C2SCc2ccc([N+](=O)[O-])cc2)cc1,12,22,26,9,11,33*
CC(=O)Nc1ccc(NC(=O)COc2cccc3c2OC(C)(C)C3)cc1,2,7,-1,-11,-9,-23
COc1ccc(CCNC(=O)c2ccccc2NC(=O)CN2CCN(c3ccccc3O)CC2)cc1,14,.,64*,.,.,.
O=C1C(=O)c2ccccc2C(O)=C1c1cccc([N+](=O)[O-])c1,0,52*,-28,1,-4,-16
CCOC(=O)N1CCN(C(=O)/C(=C/c2ccc(N(C)C)cc2)NC(=O)c2ccccc2)CC1,2,1,-17,-9,.,-11
COc1ccc(CCNC(=O)c2[nH]c(C)c(C(C)=O)c2C)cc1,13,23,5,-26,9,-30
O=C(Nc1nc2ccccc2s1)c1ccccc1,0,10,16,-20,-6,-10
O=[N+]([O-])c1c(Nc2ccc(Br)cc2)ccc2nonc12,3,13,-12,-10,-7,-4
O=C(c1cc(-c2ccc(Br)cc2)nc2ccccc12)N1CCN(c2ccccc2O)CC1,4,1,55*,-29,.,-20
O=C(c1ccccc1)c1ccc(OCC(O)CNC2CCCc3ccccc32)cc1 (configuration not stated),19,3,-22,-24,14,-22
C[C@@H]1CN([C@@H](C)CO)C(=O)CCCn2nncc2CO[C@@H]1CN(C)S(=O)(=O)c1ccccc1F,11,.,-9,.,.,.
CC(C)(C)C(=O)N1CCn2c1nc1ccccc12,0,1,-28,-3,-4,10
Cc1ccc(NC(=O)C(C)c2ccc(-c3ccccc3)c(F)c2)cc1 (configuration not stated),4,42,55*,32,8,34
COc1ccc2c(c1)CCc1c(C(=O)Nc3ccc(OC)c(OC)c3)noc1-2,10,3,51*,-15,-5,-6
NC(=O)C1CCN(C(=O)/C=C/c2ccccc2[N+](=O)[O-])CC1,1,20,-11,-12,-12,-4
c1ccc2c(c1)CCN(c1ncnc3nc[nH]c13)C2,1,19,-8,-7,-4,-5
Cc1ccc(C(=O)NCC(=O)OCC(=O)c2cc(C)n(Cc3ccco3)c2C)cc1,-2,17,0,-18,-3,-20
Cc1cc(C)c(OCC(=O)Nc2ccccc2N2CCCCC2)c(C)c1,4,20,-25,-20,.,-29
c1ccc(-c2cc3cc4c(cc3cn2)OCO4)cc1,19,72*,12,39,.,-20
O=C(Nc1nccs1)c1ccc(-c2ccc(Cl)cc2)o1,-2,49*,-14,6,-10,-31
N#Cc1ccsc1NC(=O)C1CCCN1S(=O)(=O)c1cccs1 (configuration not stated),1,53*,-24,12,.,-13
SMILES,TAAR1 agonist,OX1R antag-1,TAAR1 antagonist,OX1R antag-2,GPR7 antagonist,CHO parental Ca
O=C(O)CCC(=O)OCCc1cc2ccccc2c(=O)o1,4,6,4,0,.,4
O=C(COC(=O)Cc1ccccc1[N+](=O)[O-])NNC(=O)c1ccc([N+](=O)[O-])cc1,3,36*,-11,-13,.,-5
COc1cc(OC)c(C(=O)O/N=C(\N)c2cccc(C)c2)cc1OC,0,36*,0,-14,-13,-26
CC(C)N1CCC2(CC1)N=C(c1ccc3c(c1)OCO3)CC(c1cc(Cl)ccc1O)N2 (configuration not stated),18,87*,48,68*,5,38
CCCCSc1cnn(-c2ccccc2)c(=O)c1SCCCC,5,2,12,-25,-21,30*
CSc1nnc(-c2cccn(Cc3ccccc3)c2=O)o1,3,27,-5,-22,-8,-16
O=C(NC1=NCCS1)c1ccc([N+](=O)[O-])cc1Cl,10,49*,2,-2,-4,-9
NS(=O)(=O)c1ccc(NC(=O)COC(=O)c2ncc(Cl)c(Cl)c2Cl)cc1,2,16,13,-4,.,-7
COC1OC(COC(=O)CNC(=O)OC(C)(C)C)C(O)C(O)C1O (configuration not stated),2,4,30,4,2,7
CCOc1cccc2c1OC1(C)CC2NC(=O)N1c1cccc(Cl)c1 (configuration not stated),12,44*,15,-8,-9,-4
O=C(O)COc1ccccc1/C=C1\SC(=S)N(NC(=O)c2ccccc2O)C1=O,10,28,-6,-4,.,-14
CC(C)(C)C(=O)Nc1cccc(C(=O)Nc2cc(C(=O)O)cc(C(=O)O)c2)c1,0,13,-18,-2,-6,-5
COc1ccccc1Nc1nc(NCCO)nc(N)c1[N+](=O)[O-],21,20,9,-18,-11,-6
O=C(/C=C/c1ccccc1)NCCOc1ccccc1,-1,10,-28,2,-9,-6
COc1cccc(NC(=O)Cc2nc(-c3ccccc3)sc2-c2ccc(C)cc2)c1,5,21,4,-20,2,-16
Cc1ccc(S(=O)(=O)NCc2ccccc2)cc1C(=O)NCc1ccccn1,1,17,-9,-22,-13,-18
O=C(NC(=S)Nc1cccc2cccnc12)c1ccccc1,13,19,0,-13,-7,-14
Cc1cc(N=Nc2ccccc2C(=O)O)c(C)c(C)c1O,0,50*,-27,-3,-5,6
Cc1ccc2c(c1)C1CN(C)CCC1N2Sc1ccccc1[N+](=O)[O-] (configuration not stated),40*,1,-2,-21,19,-9
